In brackets after ≈: the same amount, converted by molar mass.
What was measured:
[1] = biological target: T1, Albumin (Homo sapiens, UniProt P02768); test: Binding affinity to human serum albumin by fluorescence spectrophotometry in presence of Ca2+; assay type: ADME; settings: isolated protein
In short: (§1)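 HSA-compound fluorescence measured in Tris-HCl (0.05 M Tris, 0.15 M NaCl, pH 7.4) with added metal chloride (CaCl2, KCl, MgCl2 or NiCl2). Excitation 295 nm, emission 300-450 nm, 298 K, 2.5 nm slits. The metal-ion effect is expressed as the ratio Kb/K0.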

[2] = biological target: T1, Albumin; test: Binding affinity to human serum albumin by fluorescence spectrophotometry in presence of Ni2+; assay type: ADME; settings: isolated protein; in short: as §1
[3] = tested on: Pseudomonas aeruginosa; test: Antibacterial activity against Pseudomonas aeruginosa by two-fold serial dilution method; assay type: functional
In short: (§2)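 Standard two-fold serial dilution in 96-well microtest plates following NCCLS. Top dilutions printed as 32, 16, 8, 4, 2, 1, 0.5 ug/mL. Wells inoculated and held at 37 °C for 24 h. Growth judged visually and by spectrophotometer, in triplicate. MIC is the lowest concentration giving complete growth inhibition.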

[4] = tested on: Candida albicans; test: Antifungal activity against Candida albicans ATCC 76615 after 24 hrs by microbroth dilution method; assay type: functional; settings: ATCC 76615, 24 h
In short: (§3)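 Spore suspension prepared in sterile distilled water from one-day-old cultures on Sabouraud agar, final 1-5 x 10^3 spores/mL. Compounds were serially diluted in RPMI 1640 to give eleven dilutions. Incubation at 35 °C for 24 h. Growth read visually and spectrophotometrically, in triplicate. MIC is the lowest concentration with complete inhibition.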

[5] = tested on: Micrococcus luteus; test: Antibacterial activity against Micrococcus luteus by two-fold serial dilution method; assay type: functional; in short: as §2
[6] = tested on: Saccharomyces cerevisiae; test: Antifungal activity against Saccharomyces cerevisiae after 24 hrs by microbroth dilution method; assay type: functional; in short: as §3
[7] = Cytotoxicity against human LO2 cells assessed as inhibition of cell viability at 64 ug/ml after 24 hrs by MTT assay; assay type: cell-based, L02; settings: read-out: INH
In short: (§4)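 LO2 hepatocytes were plated and left to attach for 24 h. DMSO stocks were diluted in medium and added, and cells were cultured for 24 h at 37 °C in humidified 5% CO2. MTT absorbance read at 490 nm. Three parallels. Inhibition computed as percent reduction of viable cells against drug-free control.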

[8] = tested on: Staphylococcus aureus; test: Antibacterial activity against methicillin-resistant Staphylococcus aureus N315 by two-fold serial dilution method; assay type: functional
In short: (§5)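 MIC read as the lowest concentration giving complete growth inhibition. Two-fold serial dilutions were made in 96-well plates following NCCLS, giving a series down to 0.5 µg/mL (…32, 16, 8, 4, 2, 1, 0.5). Plates were inoculated and incubated at 37 °C for 24 h. A DMSO-with-inoculum control without drug was included. Growth was monitored visually and spectrophotometrically, in triplicate.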

[9] = tested on: Streptococcus pneumoniae; test: Antibacterial activity against Streptococcus pneumoniae by two-fold serial dilution method; assay type: functional; in short: as §2
[10] = biological target: T1, Albumin; test: Drug transport index, ratio of Kb to K0 for human serum albumin by fluorescence spectrophotometry in presence of […]; assay type: ADME
In short: (§6)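 HSA in Tris-HCl (0.05 M Tris, 0.15 M NaCl, pH 7.4) with compound, in the presence of CaCl2, KCl, MgCl2 or NiCl2. Fluorescence was excited at 295 nm and emission recorded from 300 to 450 nm at 298 K, with 2.5 nm slits. Binding constants with the metal ion (Kb) and without it (K0) were expressed as Kb/K0.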

[11] = Cytotoxicity against human LO2 cells assessed as inhibition of cell viability at 16 ug/ml after 24 hrs by MTT assay; assay type: cell-based, L02; settings: read-out: INH; in short: as §4
[12] = biological target: T1, Albumin; test: Binding affinity to human serum albumin by fluorescence spectrophotometry in presence of K+; assay type: ADME; settings: isolated protein; in short: as §1
[13] = biological target: T1, Albumin; test: Drug transport index, ratio of Kb to K0 for human serum albumin by fluorescence spectrophotometry in presence of Ni2+; assay type: ADME; in short: as §6
[14] = tested on: Calf thymus DNA; test: Binding affinity to calf thymus DNA by UV-vis spectroscopy; assay type: nucleic-acid assay; settings: Bos taurus
In short: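 Calf thymus DNA held at a fixed concentration and titrated with increasing amounts of the compound. UV-vis absorption spectra were recorded at room temperature in 1.0 cm quartz cells, following the DNA band at 260 nm.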

[15] = tested on: Cyberlindnera jadinii; test: Antifungal activity against Candida utilis after 24 hrs by microbroth dilution method; assay type: functional; settings: Williopsis jadinii; in short: as §3
[16] = Cytotoxicity against human A549 cells assessed as cell viability at 256 ug/ml after 24 hrs by CCK-8 assay; assay type: cell-based; settings: read-out: Activity
In short: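 A549 cells were plated and allowed to attach for 24 h, then medium with the compound was added. The compound came from DMSO stocks diluted in medium to 8, 16, 32, 64, 128 and 256 µg/mL. Cells were kept at 37 °C in 5% CO2. Viability was read by CCK-8 absorbance at 450 nm against a drug-free control, three replicates.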

[17] = Cytotoxicity against human LO2 cells assessed as inhibition of cell viability at 32 ug/ml after 24 hrs by MTT assay; assay type: cell-based, L02; settings: read-out: INH; in short: as §4
[18] = tested on: Shigella dysenteriae; test: Antibacterial activity against Shigella dysenteriae by two-fold serial dilution method; assay type: functional; in short: as §5
[19] = biological target: T1, Albumin; test: Binding affinity to human serum albumin by fluorescence spectrophotometry in presence of Mg2+; assay type: ADME; settings: isolated protein; in short: as §1
[20] = tested on: Staphylococcus aureus; test: Antibacterial activity against Staphylococcus aureus ATCC 25923 by two-fold serial dilution method; assay type: functional; in short: as §2
[21] = tested on: Bacillus spizizenii; test: Antibacterial activity against Bacillus subtilis ATCC 6633 by two-fold serial dilution method; assay type: functional; in short: as §2
[22] = Dissociation constant, pKa of the compound by UV-spectroscopy; assay type: physicochemical
In short: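 DMSO stock at 4.0 × 10^-3 mol/L added to 2 mL of buffer, then shaken 10 min at room temperature. Buffers were acetate (pH 4.0–5.0), MES (5.5–6.5), HEPES (7.0–8.0) and CHES (8.5–9.4), each from 500 mM stocks. Scans ran 210–400 nm and were normalized. Absolute differences from the acid spectrum were summed at 244 and 308 nm, plotted against pH and fitted to obtain pKa.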

[23] = Cytotoxicity against human LO2 cells assessed as inhibition of cell viability at 128 ug/ml after 24 hrs by MTT assay; assay type: cell-based, L02; settings: read-out: INH
In short: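 Human hepatocyte LO2 cells were plated, attached for 24 h, then exposed to the compound diluted in medium from DMSO stock, at 37 °C in 5% CO2. Viability was read by MTT at 490 nm. Inhibition was calculated as the percent reduction of viable cells versus a drug-free control, mean of three parallels.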

[24] = Antibacterial activity against Eberthella typhosa by two-fold serial dilution method; assay type: functional; in short: as §5
[25] = biological target: T1, Albumin; test: Drug transport index, ratio of Kb to K0 for human serum albumin by fluorescence spectrophotometry in presence of Ca2+; assay type: ADME; in short: as §6
[26] = tested on: Escherichia coli; test: Antibacterial activity against Escherichia coli DH52 by two-fold serial dilution method; assay type: functional; in short: as §2
[27] = biological target: T1, Albumin; test: Binding affinity to human serum albumin by fluorescence spectrophotometry; assay type: ADME; settings: isolated protein
In short: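 HSA dissolved in Tris-HCl buffer (0.05 M Tris, 0.15 M NaCl, pH 7.4). Fluorescence emission scanned 300-450 nm at 298 K with excitation at 295 nm, 2.5 nm slits and 1.0 cm quartz cells.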

[28] = Aqueous solubility of the compound by UV-spectrophotometry; assay type: physicochemical
[29] = biological target: T1, Albumin; test: Drug transport index, ratio of Kb to K0 for human serum albumin by fluorescence spectrophotometry in presence of Mg2+; assay type: ADME; in short: as §6
[30] = Cytotoxicity against human LO2 cells assessed as inhibition of cell viability at 8 ug/ml after 24 hrs by MTT assay; assay type: cell-based, L02; settings: read-out: INH; in short: as §4
[31] = Octanol-water partition co-efficient, log P of the compound by shake flask method; assay type: physicochemical
[32] = tested on: Pichia norvegensis; test: Antifungal activity against Candida mycoderma after 24 hrs by microbroth dilution method; assay type: functional

T1 sequence (P02768 whole entry): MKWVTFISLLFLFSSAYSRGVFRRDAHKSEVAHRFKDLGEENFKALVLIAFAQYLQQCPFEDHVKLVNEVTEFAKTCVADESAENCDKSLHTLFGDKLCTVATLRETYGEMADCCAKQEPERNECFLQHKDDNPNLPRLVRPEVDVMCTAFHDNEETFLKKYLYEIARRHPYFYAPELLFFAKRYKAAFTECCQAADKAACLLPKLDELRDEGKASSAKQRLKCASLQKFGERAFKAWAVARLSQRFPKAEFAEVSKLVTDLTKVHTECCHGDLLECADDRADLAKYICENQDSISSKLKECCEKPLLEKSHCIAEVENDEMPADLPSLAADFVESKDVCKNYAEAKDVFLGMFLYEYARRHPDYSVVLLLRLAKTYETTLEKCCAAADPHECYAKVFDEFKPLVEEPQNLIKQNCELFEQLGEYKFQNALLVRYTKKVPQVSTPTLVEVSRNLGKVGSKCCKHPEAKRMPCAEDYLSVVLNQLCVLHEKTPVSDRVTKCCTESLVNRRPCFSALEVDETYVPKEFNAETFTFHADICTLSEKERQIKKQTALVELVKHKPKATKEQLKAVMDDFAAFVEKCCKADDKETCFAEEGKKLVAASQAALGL

Cc1ncc([N+](=O)[O-])n1CC(O)Cn1cc(C(=O)O)c(=O)c2ccc(C(F)(F)F)cc21 (configuration not stated)
Kb [1]: 3.61 ×10⁴ L/mol
Kb [2]: 5.07 ×10⁴ L/mol
MIC [3]: 4 µg/mL (≈ 9.08 µM)
MIC [4]: 64 µg/mL (≈ 145 µM)
MIC [5]: 1 µg/mL (≈ 2.27 µM)
MIC [6]: 64 µg/mL (≈ 145 µM)
cytotoxicity at 24 h, 64 ug/ml [7]: 15.2%
MIC [8]: 1 µg/mL (≈ 2.27 µM)
MIC [9]: 4 µg/mL (≈ 9.08 µM)
Ratio [10]: 1.51
cytotoxicity at 24 h, 16 ug/ml [11]: 6.7%
Kb [12]: 3.42 ×10⁴ L/mol
Ratio [13]: 1.02
Activity [14]: Dose-dependent effect
MIC [15]: 512 µg/mL (≈ 1160 µM)
viability at 24 h, 256 ug/ml [16]: > 83%
cytotoxicity at 24 h, 32 ug/ml [17]: 10.3%
MIC [18]: 0.5 µg/mL (≈ 1.14 µM)
Kb [19]: 5.63 ×10⁴ L/mol
MIC [20]: 4 µg/mL (≈ 9.08 µM)
MIC [21]: 4 µg/mL (≈ 9.08 µM)
pKa [22]: 5.6
cytotoxicity at 24 h, 128 ug/ml [23]: 17.5%
MIC [24]: 8 µg/mL (≈ 18.2 µM)
Ratio [25]: 1.43
MIC [26]: 0.5 µg/mL (≈ 1.14 µM)
Kb [27]: 5.15 ×10⁴ L/mol
solubility [28]: 790 µg/mL (≈ 1790 µM)
Ratio [29]: 0.91
cytotoxicity at 24 h, 8 ug/ml [30]: 3.6%
logP [31]: -0.25
MIC [32]: 64 µg/mL (≈ 145 µM)

Source: ChEMBL document CHEMBL3351780, “Novel hybrids of metronidazole and quinolones: synthesis, bioactive evaluation, cytotoxicity, preliminary antimicrobial mechanism and effect of metal ions on their transportation by human serum albumin” (Eur J Med Chem, 2014)
